Test results from PubChem BioAssay.
The source made the active and inactive calls.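 Rule for the calls, unless noted: active = NADPH fluorescence slope more negative than the mean of all samples by about 3 SD, 99.7% confidence; inactive = the rest.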

What was measured:
[1] = inhibitors of TNFa-induced NFkB p65 translocation, primary screen, imaging, HUVEC, MLSMR starter and 10KST1 sets (AID 438;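 active = inhibition above 20% together with a positive visual image hit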;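 note: compound added about 3h40 before a 20 min TNFalpha stimulation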;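 for inhibition: signal is the nuclear over cytoplasmic p65 intensity ratio per well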); conditions: HUVEC TNFa-induced p65 nuclear translocation; cell count: measured here: nuclei count (cytotoxicity indicator), at 2.08 µM; inhibition: at 2 µM, stronger effect = higher value, 0% TNFa-plus-vehicle, 100% no-TNFa wells
[2] = reduction of polyQ htt aggregates in cells – imaging, exon1htt(103Q)mCFP cells, high-content imaging, primary screen (AID 483;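 active = visual image review flags a hit and inhibition of aggregation exceeds 20%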;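 note: compound exposure lasted 3 days before fixation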;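 for nuclei count: percent of the per-plate median nuclei count of sample wells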); conditions: exon1htt(103Q)mCFP cell line, aggregate imaging, at 2 µM; inhibition of aggregation: stronger effect = higher value; nuclei count: measured here: cell count, toxicity
[3] = endothelial E-selectin expression blockers – imaging, HUVEC, immunofluorescence, MLSMR starter and 10KST1 sets, primary screen (AID 487;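 active = visually confirmed hit in the image check and inhibition above 20%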;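 for inhibition: signal is fraction of cell area covered by stained E-selectin grains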;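 for nuclei count: 100% = median nuclei count of all wells on the same plate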); conditions: HUVEC TNFalpha-induced E-selectin immunofluorescence imaging, at 2 µM; inhibition: stronger effect = higher value; nuclei count: measured here: cell number, toxicity
[4] = target: Voltage-gated potassium channel subunit beta-2 (Rattus norvegicus) (UniProt P62483); test: inhibitors of rat Kvbeta2 reductase activity – biochemical, NADPH fluorescence, primary screen (AID 622;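 active = fluorescence slope higher than the sample average by over 3 SD, cut at about -0.22 in these data, passing the limit was not always enough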;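 note: slope of raw intensity against log time taken from 70 to 1610 s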); conditions: recombinant KvBeta, 4-cyanobenzaldehyde reduction, at 10 µM, stronger effect = higher value
[5] = target: Voltage-gated potassium channel subunit beta-2 (Rattus norvegicus) (UniProt P62483); test: enhancers of rat Kvbeta2 NADPH turnover – biochemical, NADPH fluorescence, primary screen (AID 623); conditions: Recombinant KvBeta, NADPH fluorescence decrease slope, 10 min; at 10 µM; stronger effect = lower value;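 note: fluorescence intensity change per second fitted from 20 to 320 s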
[6] = target: Muscarinic acetylcholine receptor M4 (Homo sapiens) (UniProt P08173); test: M4-linked GIRK flux change, two-sided – cell-based, HEK293 M4/GIRK, thallium flux, BTC-AM, M4 allosteric agonist project, primary screen (AID 625;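 active = fluorescence slope after compound addition differing from the mean of all tested samples at 99.7% confidence, mostly higher but some lower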;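 note: thallium influx through GIRK channels coupled to M4 in HEK293 cells with BTC-AM dye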); conditions: at 10 µM, actives lie on both sides
Method in brief: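 Material: M4/GIRK1/GIRK2 stable HEK293 cell line. Medium: pH 7.3 thallium assay buffer. Dosing: single compound concentration, 10 µM final. Schedule: 1 h dye loading, 2 min kinetic read. Measured by: kinetic fluorescence with BTC-AM dye. Read-out: post-addition slope, 15–24 s, of baseline-normalized fluorescence. Benchmarks: carbachol and DMSO controls.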

[7] = blockers of RIG-like receptor reporter activation – cell-based, Sendai virus stimulus, luciferase, 10K MLSCN set, TLR/RLR signaling modifier project, primary screen (AID 602276;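 active = inhibition at or above 50% at 10 µM; inactive = inhibition below 50%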;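 note: firefly luciferase from ISG56 promoter only with Renilla not read in this screen; 0% = Sendai virus plus DMSO and 100% = medium plus DMSO without virus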); conditions: HEK293 RL24 IRF3 luciferase reporter, at 10 µM, stronger effect = higher value
[8] = TLR3 IRF3 reporter activation blockers – cell-based, poly I:C stimulus, luciferase, 10K MLSCN set, primary screen (AID 602277;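 active = inhibition of the reporter signal at or above 50%; inactive = inhibition below 50%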); conditions: HEK293-TLR3 RL24 IRF3 luciferase reporter, at 10 µM, stronger effect = higher value

Voltage-gated potassium channel subunit beta-2 (Rattus norvegicus), sequence (P62483 whole entry, looked up): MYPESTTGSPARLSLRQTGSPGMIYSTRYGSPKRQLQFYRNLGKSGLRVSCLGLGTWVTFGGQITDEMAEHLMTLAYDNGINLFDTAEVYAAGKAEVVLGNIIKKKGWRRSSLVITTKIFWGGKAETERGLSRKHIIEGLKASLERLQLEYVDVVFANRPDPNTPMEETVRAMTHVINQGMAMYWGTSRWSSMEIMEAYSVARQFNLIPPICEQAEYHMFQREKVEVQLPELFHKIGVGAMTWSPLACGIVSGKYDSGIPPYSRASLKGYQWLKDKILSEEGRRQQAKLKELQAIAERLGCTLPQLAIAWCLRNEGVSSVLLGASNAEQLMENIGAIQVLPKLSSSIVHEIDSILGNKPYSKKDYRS
Muscarinic acetylcholine receptor M4 (Homo sapiens), sequence (P08173 whole entry, looked up): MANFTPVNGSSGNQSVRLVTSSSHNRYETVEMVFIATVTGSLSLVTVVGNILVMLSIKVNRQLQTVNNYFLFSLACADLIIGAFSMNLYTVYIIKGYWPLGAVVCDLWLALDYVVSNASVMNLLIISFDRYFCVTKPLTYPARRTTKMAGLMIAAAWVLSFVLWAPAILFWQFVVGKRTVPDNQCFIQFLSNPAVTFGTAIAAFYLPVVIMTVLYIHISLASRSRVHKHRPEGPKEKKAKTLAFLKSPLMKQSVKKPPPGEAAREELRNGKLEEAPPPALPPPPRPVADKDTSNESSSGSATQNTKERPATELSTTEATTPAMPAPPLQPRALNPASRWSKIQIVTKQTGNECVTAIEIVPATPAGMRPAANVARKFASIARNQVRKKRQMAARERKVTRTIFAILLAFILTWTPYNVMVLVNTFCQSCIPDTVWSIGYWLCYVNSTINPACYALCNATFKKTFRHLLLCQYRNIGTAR

| Compound | cell count [1] | inhibition [1] | inhibition of aggregation [2] | nuclei count [2] | inhibition [3] | nuclei count [3] | fluorescence slope [4] | NADPH fluorescence slope [5] | fluorescence slope [6] | inhibition [7] | inhibition [8] |
| --- | --- | --- | --- | --- | --- | --- | --- | --- | --- | --- | --- |
| CCc1nc(SCC(=O)Nc2nccs2)c2oc3ccccc3c2n1 | 347 | 4% (inactive) | 12.5% (inactive) | 104% | -14.6% (inactive) | 116% | -0.283 (inactive) | -2.5e-06 (inactive) | 0.00667 (inactive) | 1.9% (inactive) | -8.08% (inactive) |
| Cc1ccc(-n2ncc3c(N4CCN(c5ccc(F)cc5)CC4)ncnc32)c(C)c1 | 514 | -6.8% (inactive) | 4.6% (inactive) | 83.4% | 32.4% (inactive) | 92.4% | -0.521 (inactive) | -0.000115 (inactive) | 0.00599 (inactive) | -19.8% (inactive) | -65.4% (inactive) |
| Nc1nnc(SCCOc2ccccc2)s1 | 417 | -0.9% (inactive) | 2.2% (inactive) | 108% | -70% (inactive) | 98.8% | -0.535 (inactive) | -1.2e-05 (inactive) | 0.00525 (inactive) | -8.16% (inactive) | -14% (inactive) |
| Cc1ccc(S(=O)(=O)N(C)CC(=O)NC2CC(C)(C)NC(C)(C)C2)cc1 | 331 | -6.6% (inactive) | 6.2% (inactive) | 98.6% | 1.9% (inactive) | 89.8% | -0.555 (inactive) | -1.8e-05 (inactive) | 0.00697 (inactive) | 11.7% (inactive) | 22.6% (inactive) |
| Cn1c(=O)c2c(nc(SCc3nn[nH]n3)n2Cc2ccccc2F)n(C)c1=O | 481 | -9.5% (inactive) | 13.9% (inactive) | 81.9% | -5.3% (inactive) | 96.9% | -0.535 (inactive) | 4.4e-06 (inactive) | 0.00622 (inactive) | 15% (inactive) | 17.9% (inactive) |
| CCSc1nnc(NC(=O)c2cc(C)oc2C)s1 | 352 | -1.4% (inactive) | 5.7% (inactive) | 98.6% | 5.1% (inactive) | 56.1% | -0.451 (inactive) | -4.1e-07 (inactive) | 0.00476 (inactive) | -35.9% (inactive) | -83.6% (inactive) |
| COc1ccc(-c2nc(N)nc(C)c2Oc2ccccc2Br)c(O)c1 | 382 | 6.9% (inactive) | -14% (inactive) | 100% | -64.3% (inactive) | 85.6% | -0.496 (inactive) | 6e-05 (inactive) | 0.00571 (inactive) | 10.9% (inactive) | 53% (active) |
| Cc1ccc(NC(=O)c2oc3ccc(S(=O)(=O)N4CCOCC4)cc3c2C)cc1C | 357 | -20.4% (inactive) | -20.5% (inactive) | 109% | -98.4% (inactive) | 133% | -0.278 (inactive) | 2.2e-05 (inactive) | 0.00768 (inactive) | 11% (inactive) | 13.9% (inactive) |
| COC(=O)c1ccccc1S(=O)(=O)N(CCCN1CCOCC1)Cc1cccs1 | 328 | 2.1% (inactive) | 2.9% (inactive) | 104% | -43.1% (inactive) | 115% | -0.502 (inactive) | 1.2e-05 (inactive) | 0.00684 (inactive) | 14% (inactive) | 19.2% (inactive) |
| CCc1nc(C)c(-c2ccccc2)c(=O)[nH]1 | 211 | 0.8% (inactive) | 5.5% (inactive) | 97.2% | -99.3% (inactive) | 102% | -0.567 (inactive) | -7.1e-06 (inactive) | 0.00452 (inactive) | -0.853% (inactive) | 3.2% (inactive) |
| Cc1onc(-c2ccccc2)c1C(=O)Nc1ccnn1C1CCCCC1 | 387 | 1.4% (inactive) | 0.6% (inactive) | 94.4% | 8.4% (inactive) | 81.7% | -0.367 (inactive) | -8.4e-05 (inactive) | 0.00689 (inactive) | 9.16% (inactive) | 18.3% (inactive) |
| N#C[C@@H]1[C@@H]2C(=O)N(c3ccc4c(c3)OCCO4)C(=O)[C@@H]2C2c3ccccc3C=CN21 (stereo partly drawn) | 351 | 0.5% (inactive) | 6.7% (inactive) | 107% | -62.1% (inactive) | 106% | -0.6 (inactive) | -2.2e-05 (inactive) | 0.00563 (inactive) | -1.7% (inactive) | -13.1% (inactive) |
| Cc1ccc(Cn2c(C)nc3c(c2=O)c2nc4ccccc4nc2n3Cc2ccco2)cc1 | 623 | -5.4% (inactive) | -11% (inactive) | 111% | -33.1% (inactive) | 91.7% | -0.557 (inactive) | -5.9e-05 (inactive) | 0.00181 (inactive) | 16.5% (inactive) | 28.3% (inactive) |
| Cc1cc(NC(=O)CSc2nc3ccsc3c(=O)n2NC(=O)c2ccccc2)no1 | 317 | -1.2% (inactive) | -4.7% (inactive) | 102% | -234% (inactive) | 117% | -0.449 (inactive) | 9e-05 (inactive) | 0.00651 (inactive) | -39.7% (inactive) | -61.1% (inactive) |
| Cc1ccccc1CN1CCNC1=O | 624 | 40.3% (active) | 7% (inactive) | 88.7% | -69.6% (inactive) | 138% | -0.558 (inactive) | -4e-05 (inactive) | 0.00621 (inactive) | 23.3% (inactive) | 26.8% (inactive) |
| O=S(=O)(c1ccc(OCC(O)CN2CCN(c3ccccc3)CC2)cc1)N1CCOCC1 (stereo not drawn) | 603 | -34.9% (inactive) | -19.9% (inactive) | 104% | -19.7% (inactive) | 108% | -0.214 (inactive) | -1.7e-05 (inactive) | 0.00626 (inactive) | 13.5% (inactive) | -5.1% (inactive) |
| CCc1nnc(NC(=O)c2ccc(-c3cccc(C(F)(F)F)c3)o2)s1 | 730 | -2.9% (inactive) | 43.6% (inactive) | 76.5% | -24.2% (inactive) | 99.1% | -0.528 (inactive) | -4.6e-05 (inactive) | 0.00667 (inactive) | -0.00167% (inactive) | -0.904% (inactive) |
| O=C(O)Cn1cc2c(n1)CCCC2 | 638 | 0.2% (inactive) | -7.3% (inactive) | 104% | 13.9% (inactive) | 114% | -0.395 (inactive) | 6.4e-05 (inactive) | 0.00644 (inactive) | 9.43% (inactive) | 8.73% (inactive) |
| COc1cc(OC)cc(-c2nnc(Nc3nc4c(F)cccc4s3)o2)c1 | 345 | -3.8% (inactive) | 12% (inactive) | 84.3% | 28.3% (inactive) | 92.1% | -0.336 (inactive) | 7e-05 (inactive) | 0.0196 (active) | 17.6% (inactive) | 12.9% (inactive) |
| COc1cc(OC)c(C(=O)Nc2ccc(N(C)C)cc2)cc1OC | 369 | 5.2% (inactive) | 7.1% (inactive) | 94% | -85.5% (inactive) | 116% | -0.448 (inactive) | -4.1e-05 (inactive) | 0.00454 (inactive) | -79.1% (inactive) | 99.1% (active) |
| CCOc1ncccc1C(=O)OCC(=O)Nc1ncc(C(F)(F)F)cc1Cl | 474 | -12.1% (inactive) | -26.1% (inactive) | 80.7% | -29% (inactive) | 108% | -0.588 (inactive) | 2.6e-05 (inactive) | 0.00542 (inactive) | 22.1% (inactive) | 18% (inactive) |
| COc1ccc(C2CC(=O)c3cnc(NC(=O)c4ccccc4OC)nc3C2)c(OC)c1 (stereo not drawn) | 434 | -6.7% (inactive) | 15% (inactive) | 94.2% | -80.1% (inactive) | 107% | -0.459 (inactive) | 0.000189 (inactive) | 0.00664 (inactive) | 14.1% (inactive) | 6.68% (inactive) |
| CC(C)Oc1cccc(-c2cc(C(=O)N3CCN(S(C)(=O)=O)CC3)c3ccccc3n2)c1 | 638 | 11.6% (inactive) | 11.2% (inactive) | 108% | -49% (inactive) | 95% | -0.454 (inactive) | 2e-05 (inactive) | 0.00711 (inactive) | -23% (inactive) | -35.2% (inactive) |
| O=C(Cn1c(=O)[nH]c2ccsc2c1=O)NC1CCCCCC1 | 468 | -0.7% (inactive) | 19.2% (inactive) | 104% | 13.2% (inactive) | 107% | -0.26 (inactive) | -3.5e-06 (inactive) | 0.0062 (inactive) | 17.6% (inactive) | 9.21% (inactive) |
| O=S(=O)(NCCSc1ccccc1)c1cccs1 | 652 | -6.3% (inactive) | -14.5% (inactive) | 103% | -12.2% (inactive) | 104% | -0.208 (inactive) | -2e-05 (inactive) | 0.00557 (inactive) | 5.83% (inactive) | 11.1% (inactive) |
| COc1ccc2cnn(-c3ccccc3)c(=O)c2c1OC | 342 | -1.2% (inactive) | -8.5% (inactive) | 107% | 35.5% (inactive) | 109% | -0.549 (inactive) | -7.6e-05 (inactive) | 0.00377 (inactive) | -4.11% (inactive) | -25.4% (inactive) |
| CC1(C)Cc2noc(N)c2C(C)(C)N1OC(=O)c1cccs1 | 379 | 0% (inactive) | 5.5% (inactive) | 110% | -80.4% (inactive) | 129% | -0.46 (inactive) | 1.8e-05 (inactive) | 0.00603 (inactive) | 4.03% (inactive) | 12.6% (inactive) |
| Cc1ccc(CNC(=O)CCCn2c(=O)c3ccccc3n(CC(=O)NCc3ccco3)c2=O)cc1 | 451 | -11.1% (inactive) | -4% (inactive) | 114% | -76.5% (inactive) | 97.1% | -0.509 (inactive) | -0.000209 (inactive) | 0.00296 (inactive) | -6.73% (inactive) | -15.2% (inactive) |
